p97 ATPase inh: human p97 ATPase inhibition; recombinant p97 ATPase, Kinase-Glo ATP luminescence, 3 h; inhibition, % at 8 µM; 220,000 compounds, 0.42% hits; AID 1481; in the data active means inhibition above about 15%;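 further: 0% = DMSO vehicle and 100% = wells lacking enzyme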
KCC2 mod: KCC2 (human) Cl- transport modulation; Q9H2X9; KCC2 cells, thallium flux FluoZin-2 fluorescence; B-score of Tl+ flux slope (higher = more flux/activation; lower = inhibition) at 10 µM; 190,000 compounds, 2.2% hits; AID 1456;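 active means thallium flux slope and its plate-corrected score both differing from the plate sample mean at a set confidence after two filtering rounds, in either direction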;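 further: slope of fluorescence scaled to starting intensity during 10 to 20 s after thallium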
Redox H2O2 prof: compounds producing H2O2 with reducing agent – biochemical, NIH compound library profiling, artefact control for MLSCN library redox annotation, primary screen; DTT-dependent redox cycling H2O2, phenol red/HRP absorbance; 100% = 100 µM peroxide control, 0% = buffer; activation, % at 10 µM; 200,000 compounds, 0.03% hits; AID 878;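 active means activation of at least 50% relative to the plate's high and low controls in the primary single-dose screen; inactive means activation below 50%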;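 further: compound incubated with DTT at 0.8 mM final as the reducing agent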
PKD1 inh: blocks activity of human protein kinase D1; Q15139; PKD1 kinase fluorescence polarization assay; inhibition, % (concentration not given with the values); 200,000 compounds, 0.056% hits; AID 797; in the data active means inhibition above about 50%
Mdm2 ligase inh: Mdm2 E3 ligase (human) inhibition. Q00987. cell-based MDM2 ubiquitination luciferase reporter, 2 h; 0 = plate control, 100 = twice control, blank-subtracted. signal enhancement, % at 5 µM. 210,000 compounds, 0.11% hits;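 active means signal enhancement of 30% or more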;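 further: luminescence tracks abundance of the self-degrading MDM2-luciferase fusion protein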
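system = mammalian cells stably expressing self-ubiquitinating, self-degrading MDM2 E3–luciferase fusion | quantity = 2000 cells per well seeded | incubation = 4 h cell settling then 2 h compound exposure, 37 °C | signal = SteadyLite luminescence, 15 min reagent step | benchmarks = plate control and blank wells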
ROMK mod: modulators of human ROMK potassium channel. B-score at 10 µM. Tet-inducible ROMK, thallium flux fluorescence; actives lie on both sides. 130,000 compounds, 2% hits;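 active means signal ratio slope over the read window, or its plate-corrected B-score, at least 3 SD from the plate mean, either direction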;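 further: B-score of the F/F0 ratio slope over 7 to 12 s after thallium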
KCC2 secondary: confirmation of human KCC2 transport modulators | shares compounds with KCC2 mod | HEK293-KCC2, thallium flux, FluoZin2 fluorescence; stronger effect = higher value | normalised thallium flux (F/F0 slope) at 10 µM | 3,700 compounds, 15% hits;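 active means thallium flux slope above the same plate's solvent-only control mean plus 3 SD; inconclusive means the two replicate wells disagree; inactive means no significant difference from solvent-only control wells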
KCC2 bumet counter: bumetanide-insensitive thallium flux in KCC2 cells with ouabain, counter-screen. AID 1714. shares compounds with KCC2 mod. 3,700 compounds, 49% hits. HEK293-KCC2 + bumetanide/ouabain, thallium flux FluoZin2; stronger effect = higher value. normalized thallium flux at 10 µM;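 active means thallium entry rate above the same plate's blocked-transporter control wells by more than 3 SD; inconclusive means the two repeat wells disagree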;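 further: raw slope of fluorescence over initial fluorescence between 10 and 20 s after thallium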
KCC2 sec2: KCC2 (human) modulation, second secondary assay; shares compounds with KCC2 mod; HEK293-KCC2, thallium flux FluoZin2 fluorescence; actives lie on both sides; F/F0 rise rate, 10–20 s post-thallium; normalized thallium flux at 10 µM; 3,700 compounds, 23% hits; AID 1715;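 active means thallium flux slope more than 3 SD above or below the plate's solvent-only control mean, mostly below; inconclusive means the two repeat wells disagreed; inactive means no significant shift from solvent-only controls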;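 further: raw slope with 0.1% DMSO as baseline and bumetanide as block control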
HEK counter1: acts in parental HEK cells, KCC2 counter-screen; AID 1716; thallium flux rate (normalised fluorescence) at 10 µM; HEK293 parental cells, thallium flux FluoZin2, ouabain; baseline-ratio fluorescence slope, 10–20 s after thallium; shares compounds with KCC2 mod; 3,700 compounds, 46% hits;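 active means thallium flux rate significantly above the same plate's solvent-only control wells, beyond their mean plus 3 SD; inconclusive means the two replicate wells gave conflicting results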
KCC2 retest ouab: confirmation of human KCC2 modulators with ouabain; shares compounds with KCC2 mod; HEK293-KCC2, thallium flux FluoZin2 fluorescence; bidirectional: low = inhibitor, high = activator; raw Tl+ flux slope (below DMSO = inhibition, above = activation) at 10 µM; 3,700 compounds, 48% hits; AID 1717;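 active means thallium flux slope beyond 3 SD from same-plate DMSO control mean in most replicates, usually higher, sometimes lower; inconclusive means repeat tests gave conflicting results; inactive means no significant difference from controls in most replicates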;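 further: slope of initial-normalized fluorescence between seconds 10 and 20 after thallium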
HEK293 Tl flux2: parental HEK flux effect, counter-screen 2; shares compounds with KCC2 mod; HEK293 parental, thallium flux FluoZin-2 fluorescence slope; thallium flux slope at 10 µM; 3,700 compounds, 33% hits; AID 1718;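 active means thallium flux slope above the same plate's solvent-control mean plus 3 SD in both duplicate wells; inconclusive means duplicate wells that disagreed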;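 further: run without ouabain in cells lacking the KCC2 cotransporter; slope of fluorescence scaled to its starting value between 10 and 20 s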
The depositor's hits bear a star; u = inconclusive; x = not tested or not shown. Sampled rows, rich in hits. Any-hit rate of the full collection: about 3.4%.

SMILES	p97 ATPase inh	KCC2 mod	Redox H2O2 prof	PKD1 inh	Mdm2 ligase inh	ROMK mod	KCC2 secondary	KCC2 bumet counter	KCC2 sec2	HEK counter1	KCC2 retest ouab	HEK293 Tl flux2
Cc1c(C(=O)O)sc(=S)n1CCOc1ccccc1	6	x	0	-12	-8	-0.53	0.0072	0.005	0.024*	0.0066	0.015*	0.01
COc1ccc(S(=O)(=O)N(CCc2ccccc2)CC(=O)O)cc1Cl	2	-3.8*	-1	3	-4	x	0.0099	u	0.027*	0.0044	0.017*	0.012
CC(C)CC(OC(=O)c1nsc(Cl)c1Cl)C(=O)NCc1cccs1 (stereo not given)	-7	-3.7*	0	-9	-16	0.37	0.0061	0.0042	0.028	0.007	0.018	0.0097
Cc1ccc(S(=O)(=O)NCc2csc(-c3cccs3)n2)cc1	3	-2.1*	x	x	-6	0.099	0.0054	0.0035	0.022*	0.0063	0.012*	u
Cc1ccc(N2NC(=O)/C(=C/c3ccc(-c4ccc(Cl)c(C(=O)O)c4)o3)C2=O)cc1C	5	0.17	-1	-2	-1	x	x	x	x	x	x	x
COc1ccc(/C=C/C(=O)NC(=S)N2CCN(c3ccccn3)CC2)cc1	0	5.9*	x	x	-17	x	0.0054	0.024*	0.032	0.013*	u	0.015*
Cc1cccc(/C(N)=N/OC(=O)c2ccc(Cl)cc2Cl)c1	4	-0.48	-1	-9	-54	0.24	x	x	x	x	x	x
Cc1nc2c(C#N)c(C)[nH]n2c(=O)c1Cc1ccccc1	5	-0.58	3	-10	-17	x	x	x	x	x	x	x
Cc1ccc2[nH]c(=O)c(CN(CCCN3CCOCC3)C(=O)NC3CCCCC3)cc2c1	0	0.18	2	1	-5	x	x	x	x	x	x	x
CN(C)c1ccc(/C=C/c2ccncc2)cc1	4	x	2	-4	-27	x	0.0032*	-0.004*	0.021*	0.0031*	0.0058*	u
O=C(COc1ccccc1-c1ccccc1)NN=C1CCCC1	2	-3.4*	1	0	4	0.062	0.0071	0.0039	0.032	0.005*	0.018	0.0077*
COc1ccc(C2=NN(C(=O)c3cccs3)C(O)(C(F)(F)F)C2)cc1 (stereo not given)	1	4.9*	-1	-3	-15	x	u	0.0093*	0.033	u	0.022	0.011
COc1ccc(N/N=C(/C#N)S(=O)(=O)C(C)(C)C)cc1	5	0.17	-2	1	-4	-1.9	x	x	x	x	x	x
O=C1C(Cl)=C(Nc2ccccc2)C(=O)c2ccccc21	-3	4.5*	0	0	-64	-0.055	0.0084	0.0066	0.04	0.0044	0.022	0.011
c1ccc(CCc2nn3c(Cc4ccccc4)nnc3s2)cc1	1	-2.7*	2	-5	x	x	0.0073	0.0062	0.032	0.0065	0.018*	0.011
O=S(=O)(NCc1ccco1)c1ccc2c(c1)Cc1ccccc1-2	-3	-4*	0	-2	-8	0.19	0.0062	0.0045	0.027	u	u	0.011
O=C(NC(=S)Nc1ccc2c(c1)OCCO2)c1cccc(Br)c1	-7	37*	-1	-5	-5	x	0.0063	0.042*	0.043*	0.046*	0.034*	0.028*
O=C(c1ccc(COc2ccccc2Br)o1)N1CCN(c2ccccn2)CC1	3	-6.5*	2	-6	-4	x	u	u	0.032	0.0058*	0.013*	0.011
Cc1ccc2c(c1)C1C=CCC1C(C(=O)O)N2 (stereo not given)	9	-0.25	2	-8	-12	1.2	x	x	x	x	x	x
CSc1sc(C(=O)O)c2c1C(=O)CCC2	2	-4*	1	-6	-18	0.21	0.0099	u	0.035	0.0076	0.023	0.011
COc1ccc(CCn2c(C)nc3ccccc3c2=O)cc1OC	3	x	0	-3	-10	1.3	x	x	x	x	x	x
CN1C(=O)/C(=C/c2ccccc2OCc2ccccc2)NC1=S	0	9.7*	0	-6	-2	-0.0039	0.0088	0.013*	0.033	0.0098*	u	0.01
O=C(CSc1nc2c(c(=O)n1-c1ccccc1)SCC2)N1CCN(c2ccccc2)CC1	-4	-7.6*	0	-5	-31	x	0.0067	0.0061	0.032	0.0069	0.012*	u
Cc1cc2nc(SC(C)C(=O)O)[nH]c2cc1C (stereo not given)	4	0.45	0	-8	-9	1.2	x	x	x	x	x	x
CC(/C=C/c1ccco1)=N\NC(=O)c1cc(Cl)ccc1O	4	13*	-1	-5	-12	0.11	0.016*	0.026*	0.039	u	0.032*	0.011
O=C(Nc1nc2c(Br)cc(Br)cc2c(=O)s1)C1CCC1	6	9.9*	x	x	-12	1.4	0.024*	0.041*	0.034	0.027*	0.044*	0.015*
Cc1ccc(N(CC(=O)NCCSc2ccccn2)S(=O)(=O)c2ccc(F)cc2)cc1	-2	-4.2*	0	-4	1	-0.99	0.0067	0.005	0.026*	0.0069	u	0.01
COc1ccccc1N1CCN(C(=S)NC(=O)/C=C/c2ccc(F)cc2)CC1	6	27*	x	x	-5	x	0.0055	0.039*	0.034	0.015*	0.031*	0.018*
CC(C)(C)C1(C)OC(C(=O)NC2CCCCC2)C(C(=O)NC2CCCCC2)O1 (stereo not given)	-10	-0.28	-5	0	-11	x	x	x	x	x	x	x
